MrgX1 antagonist – human MrgX1 receptor antagonism, primary screen; AID 588676; MRGX1-HEK293 calcium flux, Fluo-4, BAM8-22 antagonism; active compounds read low; B-score at 10 µM; 1.3% of 310,000 active;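 active = calcium-response B-score plate-corrected more than 3 library SD below zero, starting fluorescence within 5 deviations, no agonist response on first addition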;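 also: peak minus trough fluorescence over baseline after final BAM8-22 challenge near maximal dose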
Target sequence (Q96LB2 whole entry, looked up): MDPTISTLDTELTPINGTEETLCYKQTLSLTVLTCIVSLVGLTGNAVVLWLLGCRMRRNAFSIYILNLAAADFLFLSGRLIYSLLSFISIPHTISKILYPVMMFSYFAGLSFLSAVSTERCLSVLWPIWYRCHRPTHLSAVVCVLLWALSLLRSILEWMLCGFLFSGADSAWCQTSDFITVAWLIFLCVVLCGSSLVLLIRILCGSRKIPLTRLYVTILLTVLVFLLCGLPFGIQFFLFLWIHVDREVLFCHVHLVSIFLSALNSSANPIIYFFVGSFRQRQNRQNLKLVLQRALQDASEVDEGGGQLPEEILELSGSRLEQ
MrgX1 allo act – human MrgX1 positive allosteric modulation, primary screen; Q96LB2; MrgX1-HEK293, Fluo-4 calcium flux, FDSS; active compounds read high; B-score at 10 µM; 0.63% of 310,000 active; AID 588675;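 active = plate-corrected calcium response at least 3 library SD above typical, normal starting fluorescence, not activating the receptor alone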;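 also: compound read alongside a low EC10 to EC30 dose of BAM8-22 agonist; peak minus trough fluorescence over baseline measured at the second addition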
RGS4 block – inhibitors of human RGS4. HEK293 M3R/RGS4 inducible, Fluo-4 calcium flux; active compounds read high; triggered by carbachol at its EC20. B-score at 10 µM. 0.45% of 310,000 active;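 active = B-score, a plate-corrected calcium signal, over three deviations above library mean, with baseline fluorescence within five deviations of library mean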;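 also: RGS4 expression induced by doxycycline in cells with stable M3 receptor; B-score is computed from the integrated fluorescence ratio over baseline after carbachol; higher B-score means a larger calcium signal and so more RGS4 inhibition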
Target sequence (P49798 whole entry, looked up): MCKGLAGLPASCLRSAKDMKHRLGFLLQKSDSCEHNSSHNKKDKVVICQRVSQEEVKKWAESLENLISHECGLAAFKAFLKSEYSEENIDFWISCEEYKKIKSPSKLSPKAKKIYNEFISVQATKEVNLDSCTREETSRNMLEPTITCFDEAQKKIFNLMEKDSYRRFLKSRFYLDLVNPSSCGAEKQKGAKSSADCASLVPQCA
MrgX1 agonist – activates human MrgX1 receptor signaling; MrgX1-HEK293 cells, Fluo-4 calcium fluorescence, agonist mode; active compounds read high; B-score at 10 µM; 0.44% of 310,000 active; AID 588627;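 active = calcium response B-score plate-corrected fluorescence ratio at least 3 library SD, with starting fluorescence B-score inside 5 SD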
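Test system: HEK293 cells stably expressing human MrgX1 receptor; amount: 15,000 cells per well; doses: compound delivered in addition one of three; times: overnight plating before 1 h dye loading; detection: Fluo-4 NW calcium-flux fluorescence, kinetic read; read-out basis: B-scored fluorescence response ratio; controls: positive and negative controls per plate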
RGS4 pot – potentiators or activators of RGS4; B-score at 10 µM; AID 463111; 0.92% of 310,000 active; HEK293 M3R/inducible RGS4, carbachol calcium flux Fluo4; active compounds read low;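 active = B-score of the integrated calcium signal more than 4 SD below the library mean, with starting fluorescence not abnormally high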;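 also: negative B-score means reduced calcium response which marks RGS4 activation or potentiation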
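Test system: HEK293 cells with stable M3R and inducible RGS4; also added: carbachol at ECmax as muscarinic agonist stimulus; schedule: dye loading 30 min 37 °C, buffer rest 30 min RT; technique: kinetic calcium fluorescence imaging with Fluo4-AM dye, 2 µM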
MrgX1 antag conf – confirmation of human MrgX1 receptor antagonists; 19% of 2,300 active; AID 602420; remaining BAM8-22 calcium response % of control (active compounds read low), % at 10 µM; shares compounds with MrgX1 antagonist; MrgX1-HEK293, BAM8-22 calcium flux, Fluo-4; active compounds read low;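 active = remaining agonist calcium response no higher than 100% minus 3 SD of agonist-only control wells, with starting fluorescence near control levels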;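 also: agonist BAM8-22 given at a near maximal EC90 to ECmax level; peak minus minimum fluorescence divided by baseline after agonist addition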
HEK293 Ca flux – counter-screen for MrgX1 antagonists: effect in parental HEK293 cells | Fluo-4 calcium fluorescence, FDSS | 2% of 4,000 active | fluorescence ratio F(max-min)/F0 at 10 µM | AID 624111 | shares compounds with MrgX1 antagonist;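 active = duplicate-averaged calcium fluorescence ratio at least three times the standard deviation of buffer wells, a nonspecific response in parental cells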
HEK293 Ca counter – counter-screen for MrgX1 allosteric activators: effect in parental HEK293 cells; fluorescence ratio F(max-min)/F0 at 10 µM; parental HEK293 calcium flux, Fluo-4 fluorescence ratio; active compounds read high; 0.4% of 4,000 active; shares compounds with MrgX1 antagonist;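 active = calcium fluorescence ratio, averaged over duplicates, at least 3 SD of the buffer-well ratio, meaning a nonspecific response in receptor-free cells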;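 also: untransfected parental HEK293 lacking MrgX1 used as counterscreen for MrgX1 allosteric activators; fluorescence change taken during the second addition on a kinetic imager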
HEK293 Ca cntr2 – MrgX1 activator counter-screen hit in parental HEK293 cells; shares compounds with MrgX1 antagonist; Fluo-4 calcium fluorescence (FDSS); active compounds read high; fluorescence ratio F(max-min)/F0 at 10 µM; 8.7% of 4,000 active; AID 624115;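 active = calcium fluorescence ratio at least three times the spread of buffer wells, meaning a non-specific response in parental cells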
Starred values were filed as active, the others as inactive. An excerpt weighted towards active compounds, which were near 3.5% of everything screened.

Screening O=C(CN1C2CCC1CC(NC(=O)NC1CCCCC1)C2)NC1CC1 (stereo not drawn) returned MrgX1 antagonist -5.5*, MrgX1 allo act inactive, RGS4 block inactive, MrgX1 agonist inactive, RGS4 pot inactive, MrgX1 antag conf inactive, HEK293 Ca flux inactive, HEK293 Ca counter inactive and HEK293 Ca cntr2 inactive.
Screening O=C(Cc1c(F)cccc1Cl)Nc1ccon1 returned MrgX1 antagonist -6.5*, MrgX1 allo act inactive, RGS4 block inactive, MrgX1 agonist inactive, RGS4 pot inactive, MrgX1 antag conf inactive, HEK293 Ca flux inactive, HEK293 Ca counter inactive and HEK293 Ca cntr2 inactive.
`CCN(C(=O)c1cn(C)c(=O)c2ccccc12)c1ccccc1F` gave MrgX1 antagonist inactive, MrgX1 allo act inactive, RGS4 block inactive, MrgX1 agonist inactive and RGS4 pot inactive.
Screening COc1ccc(Cl)cc1S(=O)(=O)NCc1cccnc1 returned MrgX1 antagonist -5.7*, MrgX1 allo act inactive, RGS4 block inactive, MrgX1 agonist inactive, RGS4 pot inactive, MrgX1 antag conf inactive, HEK293 Ca flux inactive, HEK293 Ca counter inactive and HEK293 Ca cntr2 inactive.
Screening [S-]C(=Nc1ccc(Cl)cc1)N[n+]1ccccc1 returned MrgX1 antagonist inactive, MrgX1 allo act inactive, RGS4 block inactive, MrgX1 agonist inactive and RGS4 pot inactive.
Screening Cc1ccc(C(NC(=O)N2CCOCC2)C(Cl)(Cl)Cl)cc1F (stereo not drawn) returned MrgX1 antagonist -5.3*, MrgX1 allo act inactive, RGS4 block inactive, MrgX1 agonist inactive, RGS4 pot inactive, MrgX1 antag conf 81%*, HEK293 Ca flux inactive, HEK293 Ca counter inactive and HEK293 Ca cntr2 inactive.
`COc1ccc(C(=O)N/N=C/c2sc(N3CCOCC3)nc2-c2ccccc2)cc1OC` gave MrgX1 antagonist inactive, MrgX1 allo act inactive, RGS4 block inactive, MrgX1 agonist inactive and RGS4 pot inactive.
Screening CC(C)(C)NS(=O)(=O)c1ccc(CCC(=O)NCc2ccccn2)cc1 returned MrgX1 antagonist inactive, MrgX1 allo act inactive, RGS4 block inactive, MrgX1 agonist inactive and RGS4 pot inactive.
Screening CC(C)c1nnc(NC(=O)c2nc(S(=O)(=O)Cc3ccccc3)ncc2Cl)s1 returned MrgX1 antagonist -5.3*, MrgX1 allo act inactive, RGS4 block inactive, MrgX1 agonist inactive, RGS4 pot inactive, MrgX1 antag conf 81%*, HEK293 Ca flux inactive, HEK293 Ca counter inactive and HEK293 Ca cntr2 inactive.
`COc1ccccc1CN(C)C(=O)C(NC(=O)Cc1cccc2ccccc12)C(C)C` (stereo not drawn) gave MrgX1 antagonist inactive, MrgX1 allo act inactive, RGS4 block inactive, MrgX1 agonist inactive and RGS4 pot inactive.
For O=S1(=O)[C@H]2C[C@@H]3C=C[C@@]2(CN1Cc1ccc(F)cc1)O3 the results were MrgX1 antagonist inactive, MrgX1 allo act inactive, RGS4 block inactive, MrgX1 agonist inactive and RGS4 pot inactive.
`CC(=O)Nc1cccc(Oc2ncnc3scc(-c4ccc(C)cc4)c23)c1` gave MrgX1 antagonist inactive, MrgX1 allo act inactive, RGS4 block inactive, MrgX1 agonist inactive and RGS4 pot inactive.
`CCN(CC)c1ccc(C=Nc2ccccc2)c(O)c1` gave MrgX1 antagonist inactive, MrgX1 allo act inactive, RGS4 block inactive, MrgX1 agonist inactive and RGS4 pot inactive.
`COc1cc2c(cc1OC)C(C)N(C(=O)C1=NN(c3cccc(C)c3)C(=O)CC1)CC2` (stereo not drawn) gave MrgX1 antagonist inactive, MrgX1 allo act inactive, RGS4 block inactive, MrgX1 agonist inactive and RGS4 pot inactive.
`Cc1[nH]c2ccc(C(=O)OC(C)C(=O)NC3(C#N)CCCCC3)cc2c1C` (stereo not drawn) gave MrgX1 antagonist -6*, MrgX1 allo act inactive, RGS4 block inactive, MrgX1 agonist inactive, RGS4 pot inactive, MrgX1 antag conf inactive, HEK293 Ca flux inactive, HEK293 Ca counter inactive and HEK293 Ca cntr2 inactive.
Screening CN(CC(=O)Nc1cccc(F)c1)C(=O)c1cc(-c2ccccc2)nc2ccccc12 returned MrgX1 antagonist inactive, MrgX1 allo act inactive, RGS4 block inactive, MrgX1 agonist inactive and RGS4 pot inactive.
Screening O=C(NNC(=S)Nc1ccc(F)cc1F)c1ccco1 returned MrgX1 antagonist inactive, MrgX1 allo act inactive, RGS4 block inactive, MrgX1 agonist inactive and RGS4 pot inactive.
For CN(C)CCCNc1c2ccccc2nc2ccccc12 the results were MrgX1 antagonist inactive, MrgX1 allo act inactive, RGS4 block inactive, MrgX1 agonist inactive and RGS4 pot inactive.
For O=C(NC(=S)Nn1cnnc1)c1ccccc1 the results were MrgX1 antagonist -8.3*, MrgX1 allo act inactive, RGS4 block inactive, MrgX1 agonist inactive, RGS4 pot inactive, MrgX1 antag conf 75%*, HEK293 Ca flux inactive, HEK293 Ca counter inactive and HEK293 Ca cntr2 inactive.
For S=C(NCc1cccnc1)Nc1ccc(Oc2ccccc2)cc1 the results were MrgX1 antagonist inactive, MrgX1 allo act inactive, RGS4 block inactive, MrgX1 agonist inactive and RGS4 pot inactive.
Cc1nnc(SCC(=O)NNC(=O)c2ccc(Cl)cc2)s1 was read as MrgX1 antagonist inactive, MrgX1 allo act inactive, RGS4 block inactive, MrgX1 agonist inactive and RGS4 pot inactive.
`COc1ccc(N2CCN(C(=O)Cn3nnc(-c4cccs4)n3)CC2)cc1` gave MrgX1 antagonist -5.2*, MrgX1 allo act inactive, RGS4 block inactive, MrgX1 agonist inactive, RGS4 pot inactive, MrgX1 antag conf inactive, HEK293 Ca flux inactive, HEK293 Ca counter inactive and HEK293 Ca cntr2 inactive.
Screening CCn1c2ccccc2c2c3ncc4cccn4c3ccc21 returned MrgX1 antagonist -5.8*, MrgX1 allo act inactive, RGS4 block inactive, MrgX1 agonist inactive, RGS4 pot inactive, MrgX1 antag conf 78%*, HEK293 Ca flux inactive, HEK293 Ca counter inactive and HEK293 Ca cntr2 inactive.
